Data from ChEMBL document CHEMBL4033657, “N-Aryl-N'-ethyleneaminothioureas effectively inhibit acetylcholinesterase 1 from disease-transmitting mosquitoes” (Eur J Med Chem, 2017).
Calls of active or inactive are those of the source. The calls are words filed in the database; no cut-off is given here.

Legend:
[1] = Selectivity ratio of IC50 for recombinant human AChE expressed in HEK293F cells to IC50 for recombinant full length Anopheles gambiae AChE1 expressed in baculovirus-infected Sf9 insect cells
Outline: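 Ratio of the hAChE IC50 divided by the higher of the AgAChE1 or AaAChE1 IC50. Each IC50 came from an Ellman assay (1 mM acetylthiocholine, 0.2 mM DTNB, pH 7.4, 30 °C) with eight concentrations up to 1 mM, using 2-3 replicates.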

Acetylcholinesterase [2] = target: T1, Acetylcholinesterase (Anopheles gambiae, UniProt Q869C3); assay: (§1) Inhibition of recombinant full length Anopheles gambiae AChE1 expressed in baculovirus-infected Sf9 insect cells using acetylthiocholine iodide as substrate measured over 60 secs by Ellman's method
Acetylcholinesterase [3] = target: Acetylcholinesterase (Homo sapiens, UniProt P22303); assay: Inhibition of recombinant human AChE expressed in HEK293F cells using acetylthiocholine iodide as substrate measured over 60 secs by Ellman's method; design: species or system HEK293
[4] = (§2) Inhibition of recombinant full length Aedes aegypti AChE1 expressed in baculovirus-infected Sf9 insect cells using acetylthiocholine iodide as substrate measured over 60 secs by Ellman's method
Outline: (§3)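 Secreted, non-purified recombinant enzyme in growth medium, tested as enzyme source. Ellman assay at 30 °C in 0.1 M phosphate buffer pH 7.4 with 0.2 mM DTNB and 1 mM acetylthiocholine iodide; A412 followed over 60 s. Compound (100 mM DMSO stock) tested at eight concentrations, maximum 1 mM. Activity set relative to eight uninhibited controls per plate; IC50 from three-parameter variable-slope fit; 2-3 independent replicates.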

Acetylcholinesterase [5] = target: Acetylcholinesterase (Anopheles gambiae, UniProt Q869C3, G122S); assay: Inhibition of recombinant full length Anopheles gambiae AChE1 G122S mutant expressed in baculovirus-infected Sf9 insect cells using acetylthiocholine iodide as substrate measured over 60 secs by Ellman's method
Aedes aegypti [6] = assay: Inhibition of recombinant full length Aedes aegypti AChE1 expressed in baculovirus-infected Sf9 insect cells at 1 mM using acetylthiocholine iodide as substrate measured over 60 secs by Ellman's method; outline: as §3
[7] = target: Acetylcholinesterase (Anopheles gambiae) (UniProt Q869C3); assay: Inhibition of recombinant full length Anopheles gambiae AChE1 expressed in baculovirus-infected Sf9 insect cells at 1 mM using acetylthiocholine iodide as substrate measured over 60 secs by Ellman's method; outline: as §3
[8] = target: Acetylcholinesterase (Anopheles gambiae) (UniProt Q869C3); assay: as §1
Aedes aegypti [9] = assay: as §2; outline: as §3
[10] = tested on: Acetylcholinesterase (Anopheles gambiae), Q869C3 [G122S]; assay: Inhibition of recombinant full length Anopheles gambiae AChE1 G122S mutant expressed in baculovirus-infected Sf9 insect cells up to 1 mM using acetylthiocholine iodide as substrate measured over 60 secs by Ellman's method; outline: as §3
Aedes aegypti [11] = assay: Insecticidal activity against 3rd instar larvae of Aedes aegypti Mombasa assessed as mortality at 500 uM administered via de-chlorinated tap water after 24 hrs; type: functional
Outline: (§4)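 Kenyan strains were reared at 27-28 °C, about 80% humidity, 12/12 h light. Per compound and concentration, 25 third-instar larvae were placed in 100 ml de-chlorinated water containing the compound and kept under insectary conditions. The negative control was plain water; the positive control was propoxur at 25 µM. Mortality was scored at 24 h; 75 treated and 50 control larvae in total.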

Aedes aegypti [12] = assay: Insecticidal activity against five days old adult Aedes aegypti Mombasa assessed as mortality at 100 mM applied topically on upper part of pronotum after 24 hrs (reference value: 3%); type: functional; conditions: topical
Aedes aegypti [13] = assay: Insecticidal activity against 3rd instar larvae of Aedes aegypti Mombasa assessed as mortality at 50 uM administered via de-chlorinated tap water after 48 hrs (reference value: 0 to 4%); type: functional
Anopheles gambiae [14] = assay: Insecticidal activity against five days old adult Anopheles gambiae Kisumu assessed as mortality at 0.2 nmol applied topically on upper part of pronotum after 24 hrs; type: functional
Anopheles gambiae [15] = assay: Insecticidal activity against 3rd instar larvae of Anopheles gambiae Kisumu assessed as mortality at 500 uM administered via de-chlorinated tap water after 24 hrs; type: functional; outline: as §4
Aedes aegypti [16] = assay: Insecticidal activity against five days old adult Aedes aegypti Mombasa assessed as mortality at 1 nmol applied topically on upper part of pronotum after 24 hrs; type: functional
Anopheles gambiae [17] = assay: Insecticidal activity against five days old adult Anopheles gambiae Kisumu assessed as mortality at 100 mM applied topically on upper part of pronotum after 48 hrs (reference value: 15 to 24%); type: functional; conditions: topical
Acetylcholinesterase [18] = target: T1, Acetylcholinesterase; assay: Inhibition of AChE1 in Anopheles gambiae body extract using acetylthiocholine iodide as substrate measured over 60 secs by Ellman's method
Acetylcholinesterase [19] = target: T1, Acetylcholinesterase; assay: Inhibition of AChE1 in Anopheles gambiae head extract using acetylthiocholine iodide as substrate measured over 60 secs by Ellman's method
Anopheles gambiae [20] = assay: Insecticidal activity against five days old adult Anopheles gambiae Kisumu assessed as mortality at 10 mM applied topically on upper part of pronotum after 48 hrs (reference value: 14 to 22%); type: functional; conditions: topical
Anopheles gambiae [21] = assay: Insecticidal activity against five days old adult Anopheles gambiae Kisumu assessed as mortality at 10 nmol applied topically on upper part of pronotum after 24 hrs; type: functional
Anopheles gambiae [22] = assay: Insecticidal activity against five days old adult Anopheles gambiae Kisumu assessed as mortality at 2 mM applied topically on upper part of pronotum after 24 hrs (reference value: 3 to 17%); type: functional; conditions: topical
Aedes aegypti [23] = assay: Insecticidal activity against five days old adult Aedes aegypti Mombasa assessed as mortality at 0.2 nmol applied topically on upper part of pronotum after 24 hrs; type: functional
Anopheles gambiae [24] = assay: Insecticidal activity against five days old adult Anopheles gambiae Kisumu assessed as mortality at 2 mM applied topically on upper part of pronotum after 48 hrs (reference value: 13 to 38%); type: functional; conditions: topical
Aedes aegypti [25] = assay: Insecticidal activity against five days old adult Aedes aegypti Mombasa assessed as mortality at 100 mM applied topically on upper part of pronotum after 48 hrs (reference value: 7 to 8%); type: functional; conditions: topical
Anopheles gambiae [26] = assay: Insecticidal activity against 3rd instar larvae of Anopheles gambiae Kisumu assessed as mortality at 500 uM administered via de-chlorinated tap water after 48 hrs; type: functional
Aedes aegypti [27] = assay: Insecticidal activity against five days old adult Aedes aegypti Mombasa assessed as mortality at 10 nmol applied topically on upper part of pronotum after 24 hrs; type: functional
Anopheles gambiae [28] = assay: Insecticidal activity against five days old adult Anopheles gambiae Kisumu assessed as mortality at 1 nmol applied topically on upper part of pronotum after 24 hrs; type: functional
Anopheles gambiae [29] = assay: Insecticidal activity against 3rd instar larvae of Anopheles gambiae Kisumu assessed as mortality at 50 uM administered via de-chlorinated tap water after 24 hrs; type: functional; outline: as §4
Aedes aegypti [30] = assay: Insecticidal activity against five days old adult Aedes aegypti Mombasa assessed as mortality at 2 mM applied topically on upper part of pronotum after 48 hrs (reference value: 3 to 12%); type: functional; conditions: topical
Aedes aegypti [31] = assay: Insecticidal activity against five days old adult Aedes aegypti Mombasa assessed as mortality at 2 mM applied topically on upper part of pronotum after 24 hrs (reference value: 2 to 10%); type: functional; conditions: topical
Aedes aegypti [32] = assay: Insecticidal activity against five days old adult Aedes aegypti Mombasa assessed as mortality at 10 mM applied topically on upper part of pronotum after 24 hrs (reference value: 3 to 15%); type: functional; conditions: topical
Anopheles gambiae [33] = assay: Insecticidal activity against 3rd instar larvae of Anopheles gambiae Kisumu assessed as mortality at 50 uM administered via de-chlorinated tap water after 48 hrs; type: functional
Anopheles gambiae [34] = assay: Insecticidal activity against five days old adult Anopheles gambiae Kisumu assessed as mortality at 10 mM applied topically on upper part of pronotum after 24 hrs (reference value: 8 to 16%); type: functional; conditions: topical
Anopheles gambiae [35] = assay: Insecticidal activity against five days old adult Anopheles gambiae Kisumu assessed as mortality at 100 mM applied topically on upper part of pronotum after 24 hrs (reference value: 9 to 10%); type: functional; conditions: topical
Aedes aegypti [36] = assay: Insecticidal activity against five days old adult Aedes aegypti Mombasa assessed as mortality at 10 mM applied topically on upper part of pronotum after 48 hrs (reference value: 3 to 15%); type: functional; conditions: topical
Aedes aegypti [37] = assay: Insecticidal activity against 3rd instar larvae of Aedes aegypti Mombasa assessed as mortality at 500 uM administered via de-chlorinated tap water after 48 hrs (reference value: 0 to 2%); type: functional
Aedes aegypti [38] = assay: Insecticidal activity against 3rd instar larvae of Aedes aegypti Mombasa assessed as mortality at 50 uM administered via de-chlorinated tap water after 24 hrs; type: functional; outline: as §4

## COc1ccccc1NC(=S)NCCN1CCCCC1
[1]
  Ratio IC50: 1
Acetylcholinesterase [2]
  IC50: 29 µM
Acetylcholinesterase [3]
  IC50: 32 µM
[4]
  IC50: 22 µM
Acetylcholinesterase [5]
  IC50: 66 µM

## COc1ccc(NC(S)=NCCN2CCC(C)CC2)cc1Cl
[1]
  Ratio IC50: 13
Aedes aegypti [6]
  inhibition: 90%
[7]
  inhibition: 90%
Acetylcholinesterase [2]
  IC50: 0.96 µM
[8]
  inhibition: Dose-dependent effect
Acetylcholinesterase [3]
  IC50: 12 µM
Aedes aegypti [9]
  inhibition: Dose-dependent effect
[4]
  IC50: 0.63 µM
Acetylcholinesterase [5]
  IC50: 24 µM

## COc1ccccc1N=C(S)NCCN1CCOCC1
[10]
  inhibition: inactive
Acetylcholinesterase [2]
  IC50: > 200 µM
Acetylcholinesterase [3]
  IC50: > 200 µM
[4]
  IC50: > 200 µM

## COc1ccccc1NC(=S)NCCN(C)C
Aedes aegypti [11]
  mortality at 500 µM: 5%
Aedes aegypti [12]
  mortality at 100000 µM: 10%
Aedes aegypti [13]
  mortality at 50 µM: 7%
[1]
  Ratio IC50: 17
Anopheles gambiae [14]
  mortality: 16%
Anopheles gambiae [15]
  mortality at 500 µM: 3%
Aedes aegypti [16]
  mortality: 10%
Anopheles gambiae [17]
  mortality at 100000 µM: 73%
Acetylcholinesterase [18]
  IC50: 7.6 µM
Acetylcholinesterase [19]
  IC50: 7.1 µM
Anopheles gambiae [20]
  mortality at 10000 µM: 20%
Anopheles gambiae [21]
  mortality: 57%
Anopheles gambiae [22]
  mortality at 2000 µM: 16%
Aedes aegypti [23]
  mortality: 8%
Anopheles gambiae [24]
  mortality at 2000 µM: 23%
Aedes aegypti [25]
  mortality at 100000 µM: 18%
Anopheles gambiae [26]
  mortality at 500 µM: 3%
Aedes aegypti [6]
  inhibition: 50%
Aedes aegypti [27]
  mortality: 10%
[7]
  inhibition: 50%
Anopheles gambiae [28]
  mortality: 0%
Anopheles gambiae [29]
  mortality at 50 µM: 5%
Aedes aegypti [30]
  mortality at 2000 µM: 13%
Acetylcholinesterase [2]
  IC50: 7.1 µM
[8]
  inhibition: Dose-dependent effect
Aedes aegypti [31]
  mortality at 2000 µM: 8%
Aedes aegypti [32]
  mortality at 10000 µM: 10%
Acetylcholinesterase [3]
  IC50: 120 µM
Anopheles gambiae [33]
  mortality at 50 µM: 7%
Anopheles gambiae [34]
  mortality at 10000 µM: 9%
Aedes aegypti [9]
  inhibition: Dose-dependent effect
[4]
  IC50: 6 µM
Acetylcholinesterase [5]
  IC50: 50 µM
Anopheles gambiae [35]
  mortality at 100000 µM: 61%
Aedes aegypti [36]
  mortality at 10000 µM: 15%
Aedes aegypti [37]
  mortality at 500 µM: 7%
Aedes aegypti [38]
  mortality at 50 µM: 7%

## COc1ccc(NC(S)=NCCN2CCC(C)CC2)cc1
Acetylcholinesterase [2]
  IC50: > 200 µM
Acetylcholinesterase [3]
  IC50: > 200 µM
[4]
  IC50: > 200 µM
Acetylcholinesterase [5]
  IC50: > 200 µM

## S=C(NCCN1CCOCC1)Nc1cccc(Cl)c1
[1]
  Ratio IC50: > 3
Acetylcholinesterase [2]
  IC50: 68 µM
Acetylcholinesterase [3]
  IC50: > 200 µM
[4]
  IC50: 53 µM
Acetylcholinesterase [5]
  IC50: > 200 µM
